Source: ChEMBL document CHEMBL1138143, “A new class of blockers of the voltage-gated potassium channel Kv1.3 via modification of the 4- or 7-position of khellinone” (J Med Chem, 2006)

Tests used:
[1] = molecular target: Potassium voltage-gated channel subfamily A member 3 (Mus musculus, UniProt P16390); assay: Effect on blockade of mouse Kv1.3 channel expressed in L929 cells; type: functional, cell-based
How it was run: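 Whole-cell patch clamp on L929 cells stably expressing mouse Kv1.3, holding potential -80 mV. Bath: Ringer (160 mM NaCl, 4.5 mM KCl, 2 mM CaCl2, 1 mM MgCl2, 10 mM HEPES, pH 7.4). Pipette: 134 mM KF, 2 mM MgCl2, 10 mM HEPES, 10 mM EGTA, pH 7.2. Current elicited by 500-ms pulses to 40 mV every 45 s. Series resistance compensation of 60-80% applied above 2 nA.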

[2] = molecular target: Potassium voltage-gated channel subfamily A member 2 (Homo sapiens, UniProt P16389); assay: Effect on blockade of Kv1.2 channel; type: functional
How it was run: (§1)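 Whole-cell patch clamp with a holding potential of -80 mV on cell lines stably expressing Kv1.1, Kv1.2, Kv1.4 or Kv1.5. Recording followed previously described methods. EC50 came from a Hill equation fit to the reduction of area under the current curve.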

[3] = molecular target: Potassium voltage-gated channel subfamily A member 1 (Homo sapiens, UniProt Q09470); assay: Effect on blockade of Kv1.1 channel; type: functional; how it was run: as §1
[4] = molecular target: Potassium voltage-gated channel subfamily A member 5 (Homo sapiens, UniProt P22460); assay: Effect on blockade of Kv1.5 channel; type: functional; how it was run: as §1
[5] = molecular target: Potassium voltage-gated channel subfamily A member 4 (Homo sapiens, UniProt P22459); assay: Effect on blockade of Kv1.4 channel; type: functional; how it was run: as §1
T-cell = assay: Inhibition of anti-CD3 antibody stimulated human T cell proliferation; type: functional, cell-based
How it was run: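 Human PBMCs were isolated from healthy donors by density gradient and plated at 2 × 10^5 cells/well in RPMI 1640 with 10% FCS. Cells were preincubated with compound for 30 min, then stimulated with 5 ng/mL anti-CD3 for 48 h. [3H]-thymidine (1 µCi/well) was added for the last 6 h. Done in triplicate and normalized to maximal control incorporation.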

[6] = molecular target: Voltage-gated inwardly rectifying potassium channel KCNH2 (Homo sapiens, UniProt Q12809); assay: Effect on blockade of Kv11.1 channel; type: functional
Chain of Voltage-gated inwardly rectifying potassium channel KCNH2 (Q12809 whole entry): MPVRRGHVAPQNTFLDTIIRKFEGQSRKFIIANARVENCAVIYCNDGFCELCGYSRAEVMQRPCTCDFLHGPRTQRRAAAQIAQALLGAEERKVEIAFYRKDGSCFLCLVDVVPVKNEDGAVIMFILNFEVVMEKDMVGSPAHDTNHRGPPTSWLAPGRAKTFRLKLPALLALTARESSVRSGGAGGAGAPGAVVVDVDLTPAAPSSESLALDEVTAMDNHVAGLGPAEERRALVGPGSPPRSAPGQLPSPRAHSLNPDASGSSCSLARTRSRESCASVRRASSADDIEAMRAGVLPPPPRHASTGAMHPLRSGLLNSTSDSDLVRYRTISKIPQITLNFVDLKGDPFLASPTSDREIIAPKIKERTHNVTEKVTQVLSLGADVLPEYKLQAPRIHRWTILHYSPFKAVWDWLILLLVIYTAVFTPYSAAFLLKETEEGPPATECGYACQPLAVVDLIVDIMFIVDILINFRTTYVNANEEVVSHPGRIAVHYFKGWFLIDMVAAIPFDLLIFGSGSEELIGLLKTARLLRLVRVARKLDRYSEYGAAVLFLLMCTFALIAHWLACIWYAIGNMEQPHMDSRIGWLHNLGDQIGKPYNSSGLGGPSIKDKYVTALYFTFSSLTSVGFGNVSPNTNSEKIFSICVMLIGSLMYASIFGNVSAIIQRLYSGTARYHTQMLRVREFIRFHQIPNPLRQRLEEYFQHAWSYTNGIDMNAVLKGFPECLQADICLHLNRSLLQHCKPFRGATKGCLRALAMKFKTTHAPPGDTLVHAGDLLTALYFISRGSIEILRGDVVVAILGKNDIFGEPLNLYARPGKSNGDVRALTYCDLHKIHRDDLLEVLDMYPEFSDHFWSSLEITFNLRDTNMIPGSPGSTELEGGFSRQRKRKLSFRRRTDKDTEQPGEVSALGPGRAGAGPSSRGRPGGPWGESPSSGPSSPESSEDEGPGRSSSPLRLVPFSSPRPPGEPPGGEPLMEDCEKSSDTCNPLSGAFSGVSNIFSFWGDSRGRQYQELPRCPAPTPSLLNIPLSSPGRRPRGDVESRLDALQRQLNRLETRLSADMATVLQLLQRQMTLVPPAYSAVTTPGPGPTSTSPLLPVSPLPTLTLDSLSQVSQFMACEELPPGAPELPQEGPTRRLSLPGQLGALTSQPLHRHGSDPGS

Chain of Potassium voltage-gated channel subfamily A member 2 (P16389 whole entry): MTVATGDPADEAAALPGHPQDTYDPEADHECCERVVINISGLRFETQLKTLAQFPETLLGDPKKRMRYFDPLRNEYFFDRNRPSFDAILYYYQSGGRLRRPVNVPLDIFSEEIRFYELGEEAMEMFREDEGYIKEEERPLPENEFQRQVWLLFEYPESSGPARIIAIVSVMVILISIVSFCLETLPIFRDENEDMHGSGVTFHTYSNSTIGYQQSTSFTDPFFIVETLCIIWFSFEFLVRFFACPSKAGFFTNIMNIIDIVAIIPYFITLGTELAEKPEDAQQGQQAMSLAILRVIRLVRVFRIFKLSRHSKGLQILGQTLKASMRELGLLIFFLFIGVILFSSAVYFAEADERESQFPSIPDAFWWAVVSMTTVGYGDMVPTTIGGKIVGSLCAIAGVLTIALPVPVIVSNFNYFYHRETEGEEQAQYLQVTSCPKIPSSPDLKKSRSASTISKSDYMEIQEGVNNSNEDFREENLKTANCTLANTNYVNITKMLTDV
Chain of Potassium voltage-gated channel subfamily A member 4 (P22459 whole entry): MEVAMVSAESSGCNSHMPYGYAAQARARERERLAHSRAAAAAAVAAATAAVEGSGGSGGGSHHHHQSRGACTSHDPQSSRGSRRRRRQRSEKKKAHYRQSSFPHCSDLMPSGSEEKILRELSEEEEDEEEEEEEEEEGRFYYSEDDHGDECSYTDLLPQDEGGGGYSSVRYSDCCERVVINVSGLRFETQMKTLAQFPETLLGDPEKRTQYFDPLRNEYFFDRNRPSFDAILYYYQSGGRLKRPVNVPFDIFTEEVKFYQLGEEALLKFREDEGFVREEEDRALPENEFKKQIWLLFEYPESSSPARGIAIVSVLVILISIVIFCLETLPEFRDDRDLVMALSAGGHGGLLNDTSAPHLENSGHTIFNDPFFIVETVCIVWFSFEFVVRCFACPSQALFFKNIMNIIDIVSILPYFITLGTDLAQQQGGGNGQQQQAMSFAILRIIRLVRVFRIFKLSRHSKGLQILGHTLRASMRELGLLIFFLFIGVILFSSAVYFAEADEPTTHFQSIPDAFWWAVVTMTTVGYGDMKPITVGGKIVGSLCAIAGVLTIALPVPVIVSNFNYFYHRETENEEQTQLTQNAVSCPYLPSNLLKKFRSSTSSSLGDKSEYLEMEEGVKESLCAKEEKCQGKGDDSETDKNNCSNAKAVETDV
Chain of Potassium voltage-gated channel subfamily A member 5 (P22460 whole entry): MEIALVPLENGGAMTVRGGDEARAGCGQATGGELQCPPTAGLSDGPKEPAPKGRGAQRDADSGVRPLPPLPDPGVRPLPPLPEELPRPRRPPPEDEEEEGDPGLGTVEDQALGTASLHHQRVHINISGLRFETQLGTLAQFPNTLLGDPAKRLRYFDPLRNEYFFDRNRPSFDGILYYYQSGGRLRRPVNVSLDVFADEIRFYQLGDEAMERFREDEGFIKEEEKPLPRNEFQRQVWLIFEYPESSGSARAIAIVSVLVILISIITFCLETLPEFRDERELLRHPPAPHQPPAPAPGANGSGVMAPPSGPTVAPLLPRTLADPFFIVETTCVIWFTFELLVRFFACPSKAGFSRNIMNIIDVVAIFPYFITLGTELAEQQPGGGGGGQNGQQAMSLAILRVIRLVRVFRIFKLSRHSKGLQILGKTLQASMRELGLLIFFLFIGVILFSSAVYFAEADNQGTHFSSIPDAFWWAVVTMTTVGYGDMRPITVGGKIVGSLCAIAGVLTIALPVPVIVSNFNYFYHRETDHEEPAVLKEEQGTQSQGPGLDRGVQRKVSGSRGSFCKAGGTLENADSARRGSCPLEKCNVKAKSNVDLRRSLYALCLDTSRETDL
Chain of Potassium voltage-gated channel subfamily A member 3 (P16390 whole entry): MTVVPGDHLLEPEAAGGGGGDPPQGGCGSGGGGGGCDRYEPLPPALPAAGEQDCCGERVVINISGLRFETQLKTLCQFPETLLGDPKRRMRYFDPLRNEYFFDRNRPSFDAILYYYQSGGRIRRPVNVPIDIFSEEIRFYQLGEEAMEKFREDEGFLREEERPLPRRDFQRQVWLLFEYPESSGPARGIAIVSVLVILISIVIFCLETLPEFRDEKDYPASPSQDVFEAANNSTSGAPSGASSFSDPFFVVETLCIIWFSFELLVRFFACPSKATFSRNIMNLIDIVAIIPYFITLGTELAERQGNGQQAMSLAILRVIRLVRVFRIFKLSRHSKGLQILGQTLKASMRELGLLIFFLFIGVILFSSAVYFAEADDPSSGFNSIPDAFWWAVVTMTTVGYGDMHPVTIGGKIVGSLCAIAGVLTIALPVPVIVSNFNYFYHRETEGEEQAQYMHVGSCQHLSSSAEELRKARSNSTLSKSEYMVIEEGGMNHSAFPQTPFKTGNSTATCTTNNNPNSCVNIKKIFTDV
Chain of Potassium voltage-gated channel subfamily A member 1 (Q09470 whole entry): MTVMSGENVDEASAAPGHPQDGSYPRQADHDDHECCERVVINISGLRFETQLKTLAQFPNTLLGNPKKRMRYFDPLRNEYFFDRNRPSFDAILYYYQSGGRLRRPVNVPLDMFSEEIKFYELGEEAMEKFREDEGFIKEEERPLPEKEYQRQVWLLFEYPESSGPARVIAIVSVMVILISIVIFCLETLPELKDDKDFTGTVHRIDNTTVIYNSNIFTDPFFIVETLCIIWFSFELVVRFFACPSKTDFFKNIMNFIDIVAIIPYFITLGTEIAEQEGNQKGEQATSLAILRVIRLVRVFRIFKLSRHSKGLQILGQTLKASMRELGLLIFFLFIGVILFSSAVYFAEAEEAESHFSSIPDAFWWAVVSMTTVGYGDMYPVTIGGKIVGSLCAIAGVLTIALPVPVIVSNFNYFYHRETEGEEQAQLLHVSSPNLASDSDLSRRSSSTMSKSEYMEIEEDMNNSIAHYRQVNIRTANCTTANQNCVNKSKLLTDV

| SMILES | EC50 [1] | further results |
| --- | --- | --- |
| COc1c(C(C)=O)c(O)c(OCc2ccc(C(C)(C)C)cc2)c2occc12 | 5.8 µM |  |
| CCOc1c(C(C)=O)c(OCCCCCCOc2c(C(C)=O)c(OCC)c3ccoc3c2OC)c(OC)c2occc12 | 0.8 µM |  |
| COc1c(O)c(C(C)=O)c(OCc2ccc(C(=O)c3ccccc3)cc2)c2ccoc12 | 0.5 µM |  |
| COc1c(C(C)=O)c(O)c(OCc2ccc(-c3ccccc3)cc2)c2occc12 | 1.2 µM |  |
| CCCOc1c(O)c(C(C)=O)c(OC)c2ccoc12 | 8 µM |  |
| COc1c(O)c(C(C)=O)c(OCc2cccc(Cl)c2)c2ccoc12 | 1.4 µM |  |
| COc1c(C(C)=O)c(O)c(OCc2ccc(F)cc2)c2occc12 | 0.7 µM |  |
| CCOc1c(O)c(C(C)=O)c(OC)c2ccoc12 | 10 µM |  |
| COc1c(C(C)=O)c(O)c(OCc2ccc(Cl)cc2)c2occc12 | 0.42 µM |  |
| COc1c(O)c(C(C)=O)c(OCc2cccc(C(=O)O)c2)c2ccoc12 | > 10 µM |  |
| COc1c(O)c(C(C)=O)c(OCc2cccc([N+](=O)[O-])c2)c2ccoc12 | 1.4 µM |  |
| COc1c(C(C)=O)c(O)c(OCc2cccc(OC(F)(F)F)c2)c2occc12 | 0.45 µM |  |
| COc1c(O)c(C(C)=O)c(OCc2cccc(C)c2)c2ccoc12 | 1 µM |  |
| COc1c(O)c(C(C)=O)c(OCc2cccc3ccccc23)c2ccoc12 | 8 µM |  |
| COc1c(C(C)=O)c(O)c(OCc2ccc(C(=O)c3ccccc3)cc2)c2occc12 | 0.5 µM |  |
| COc1c(C(C)=O)c(O)c(OCc2ccc(OC(F)(F)F)cc2)c2occc12 | 0.6 µM |  |
| COc1c(C(C)=O)c(O)c(OCc2cccc([N+](=O)[O-])c2)c2occc12 | 0.6 µM |  |
| COc1c(O)c(C(C)=O)c(OCc2ccccc2)c2ccoc12 | 2.5 µM |  |
| COc1c(C(C)=O)c(O)c(OCc2cccc(Cl)c2)c2occc12 | 0.6 µM |  |

| SMILES | EC50 [1] | further results |
| --- | --- | --- |
| CC(=O)c1c(O)c(OCc2ccccc2)c2occc2c1OCc1ccccc1 | 1.2 µM | EC50 [2]: 10 µM; EC50 [3]: 7 µM; EC50 [4]: 5 µM; EC50 [5]: > 20 µM |
| CCCCCOc1c(C(C)=O)c(O)c(OC)c2occc12 | 4 µM |  |
| COc1c(C(C)=O)c(O)c(OCc2cccc(F)c2)c2occc12 | 0.75 µM |  |
| COc1cccc(COc2c(C(C)=O)c(O)c(OC)c3occc23)c1 | 0.68 µM |  |
| COc1c(O)c(C(C)=O)c(OCc2ccc3ccccc3c2)c2ccoc12 | 5 µM |  |
| COc1c(O)c(C(C)=O)c(OCc2ccccc2F)c2ccoc12 | 1.7 µM |  |
| CCOc1c(C(=O)/C=C/c2cccc(O)c2)c(O)c(OC)c2occc12 | 2.5 µM |  |
| COc1c(C(C)=O)c(O)c(OCc2ccccc2C)c2occc12 | 1.9 µM |  |
| COc1c(O)c(C(C)=O)c(OCc2ccc(-c3ccccc3)cc2)c2ccoc12 | 0.9 µM |  |
| COc1c(C(C)=O)c(O)c(OCc2ccc(OCc3ccccc3)cc2)c2occc12 | 6.3 µM |  |
| COc1c(O)c(C(C)=O)c(OCc2ccc(C(C)C)cc2)c2ccoc12 | 0.7 µM |  |
| COc1c(O)c(C(C)=O)c(OCc2ccccc2C)c2ccoc12 | 2 µM |  |
| COc1c(O)c(C(C)=O)c(OCc2ccc(Br)cc2)c2ccoc12 | 0.5 µM |  |
| CCOc1c(C(C)=O)c(O)c(OCC)c2occc12 | 6 µM |  |
| COc1c(C(C)=O)c(O)c(OCc2ccc(C(F)(F)F)cc2)c2occc12 | 0.42 µM |  |
| COc1c(O)c(C(C)=O)c(OCc2ccccc2Cl)c2ccoc12 | 1.2 µM |  |
| COc1c(O)c(C(C)=O)c(OCc2ccccc2-c2ccccc2)c2ccoc12 | 2 µM |  |
| COc1c(C(C)=O)c(O)c(OCc2ccccc2-c2ccccc2)c2occc12 | 1.1 µM |  |
| COc1c(C(C)=O)c(O)c(OCc2ccccc2F)c2occc12 | 2.5 µM |  |

| SMILES | EC50 [1] | further results |
| --- | --- | --- |
| COc1c(O)c(C(C)=O)c(OCc2ccc(C(C)(C)C)cc2)c2ccoc12 | 1.5 µM |  |
| CCOc1c(C(C)=O)c(O)c(OC)c2occc12 | 7 µM |  |
| COc1c(O)c(C(C)=O)c(OCc2ccc(C(F)(F)F)cc2)c2ccoc12 | 0.51 µM |  |
| COc1c(C(C)=O)c(O)c(OCc2ccccc2)c2occc12 | 1.2 µM |  |
| COc1c(O)c(C(C)=O)c(OCc2ccc(OCc3ccccc3)cc2)c2ccoc12 | 8.8 µM |  |
| COc1c(O)c(C(C)=O)c(OCc2ccc(Cl)cc2)c2ccoc12 | 0.48 µM | EC50 [2]: 2.5 µM; EC50 (T-cell): 2.5 µM; EC50 [3]: 1.7 µM; EC50 [6]: 5 µM; EC50 [4]: 0.7 µM; EC50 [5]: 4.8 µM |
| COc1c(O)c(C(C)=O)c(OCc2ccc(OC(F)(F)F)cc2)c2ccoc12 | 1.8 µM |  |
| COc1c(C(C)=O)c(O)c(OCc2ccc3ccccc3c2)c2occc12 | 5 µM |  |
| CCCCCOc1c(O)c(C(C)=O)c(OC)c2ccoc12 | 3 µM |  |
| COc1c(C(C)=O)c(O)c(OCc2cccc(C)c2)c2occc12 | 1.2 µM |  |
| COc1c(O)c(C(C)=O)c(OCc2cccc(F)c2)c2ccoc12 | 1.2 µM |  |
| COc1ccc(COc2c(C(C)=O)c(O)c(OC)c3occc23)cc1 | 1.5 µM |  |
| CCCOc1c(C(C)=O)c(O)c(OC)c2occc12 | 5 µM |  |
| COc1c(C(C)=O)c(O)c(OCc2ccc(Br)cc2)c2occc12 | 0.4 µM | EC50 [2]: 1.4 µM; EC50 (T-cell): 2.5 µM; EC50 [3]: 1.2 µM; EC50 [4]: 0.9 µM; EC50 [5]: 4.3 µM |
| COc1c(C(C)=O)c(O)c(OCc2ccccc2Cl)c2occc12 | 0.7 µM |  |
| COc1c(C(C)=O)c(O)c(OCc2ccc(C(C)C)cc2)c2occc12 | 1 µM |  |
| COc1c(O)c(C(C)=O)c(OCc2ccc(F)cc2)c2ccoc12 | 1 µM |  |
| COc1c(O)c(C(C)=O)c(OCc2cccc(OC(F)(F)F)c2)c2ccoc12 | 0.55 µM |  |
| COc1c(C(C)=O)c(O)c(OC)c2occc12 | 45 µM |  |
